Assay results of several laboratories.
Each line is one published result; the experiments were not run side by side.
HDAC2: Histone deacetylase 2 (HDAC2, Homo sapiens, UniProt Q92769)
HTR2A: 5-hydroxytryptamine receptor 2A (HTR2A, Homo sapiens, UniProt P28223)
PPO3: PPO3 (Agaricus bisporus, UniProt C7FF04)

O=C(NO)c1cncc(OS(=O)(=O)Oc2ccc(C(F)(F)F)cc2)c1 gave an IC50 of 5.61 µM (HDAC2; enzyme activity; inhibitor; fluorescence).
For O=C(c1cc(C2CCNC2)[nH]n1)N1CCC(c2cccc(Cl)c2)C1 (stereo not drawn), the IC50 was 19.3 µM (HTR2A; calcium signal; antagonist).
The IC50 of Nc1ccc(-c2cc(-c3ccc(-c4cc(-c5ccc(N)cc5)nc(N)n4)cc3)nc(N)n2)cc1 is reported as 12.4 µM (PPO3; enzyme activity; inhibitor; absorbance).
With CC(C)C(N)CCN(C)C(=O)C(=O)Nc1cc2ccccc2cc1Cl (stereo not drawn) the IC50 was 15.7 µM (HTR2A; calcium signal; antagonist).
Nc1nc(-c2ccccc2)cc(-c2ccc(-c3cc(-c4ccccc4)nc(N)n3)cc2)n1 has an IC50 of 86.7 µM (PPO3; enzyme activity; inhibitor; absorbance).
For C#Cc1ccc2c(=O)[nH]nc(Cc3ccc(F)c(C(=O)N4CCN(C(=O)C=C)CC4)c3)c2c1, the IC50 was 0.85 µM (Poly [ADP-ribose] polymerase 1 (PARP1, Homo sapiens, UniProt P09874); enzyme activity; inhibitor).
CN(C(=O)c1cn[nH]n1)C1CCN(CCc2cccc(Cl)c2Cl)C1 (stereo not drawn) has an IC50 of 0.907 µM (HTR2A; calcium signal; antagonist).
With CCc1c(C)nc(-c2ccc(Cl)s2)nc1Nc1ccc(CC(=O)O)cc1 the IC50 was about 154 µM (cGMP-specific 3',5'-cyclic phosphodiesterase (PDE5A, Homo sapiens, UniProt O76074); enzyme activity; inhibitor; FP).
C=CCNC(=O)C(C)N1CCCC(c2ccc(O)cc2)C1 (stereo not drawn) has an IC50 of 15.8 µM (HTR2A; calcium signal; antagonist).
Nc1nc(-c2ccc(F)cc2)cc(-c2ccc(-c3cc(-c4ccc(F)cc4)nc(N)n3)cc2)n1 gave an IC50 of 46 µM (PPO3; enzyme activity; inhibitor; absorbance).
For O=C(/C=C/c1cccc(OS(=O)(=O)Oc2ccc(C(F)(F)F)cc2)c1)NO, the IC50 was 0.45 µM (HDAC2; enzyme activity; inhibitor; fluorescence).
O=C1CC[C@H](N2Cc3cc(N4CCN(CC5CCN(c6ccc([C@@H]7c8ccc(O)cc8CC[C@@H]7c7ccccc7)cc6)CC5)CC4)ccc3C2=O)C(=O)N1 gave an IC50 of 0.25 µM (Kappa-type opioid receptor (OPRK1, Homo sapiens, UniProt P41145); ligand displacement; radioligand).
